In ChEMBL document CHEMBL5352420, “Enantioselective synthesis of 4-amino-3,4-dihydrocoumarins and their non-cyclic hydroxyester precursors: Biological evaluation for the treatment of glioblastoma multiforme” (Eur J Med Chem, 2022):
Activity calls are given as the source filed them. No cut-off for these calls is given here.

What was measured:
[1] = Cytotoxicity against mouse N13 cells assessed as cell viability at 0.31 uM incubated for 24 hrs by MTT assay relative to control; format: functional; conditions: read-out: Activity
Method in brief: (§1)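 MTT assay (mitochondrial activity). Cells grown at 37 °C, humidified 5% CO2: N13 in RPMI, F98 in DMEM.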

[2] = Cytotoxicity against mouse N13 cells assessed as cell growth inhibition incubated for 24 hrs by MTT assay; format: functional, cell-based; conditions: N13, 24 h; method in brief: as §1
[3] = system: F98; test: Cytotoxicity against rat F98 cells assessed as cell viability at 0.31 uM incubated for 24 hrs by MTT assay relative to control; format: functional; conditions: read-out: Activity; method in brief: as §1
[4] = system: F98; test: Cytotoxicity against rat F98 cells assessed as cell growth inhibition incubated for 24 hrs by MTT assay; format: functional, cell-based; conditions: F98, 24 h; method in brief: as §1
[5] = Cytotoxicity against mouse N13 cells assessed as cell viability at 0.36 uM incubated for 24 hrs by MTT assay relative to control; format: functional; conditions: read-out: Activity; method in brief: as §1
[6] = system: F98; test: Cytotoxicity against rat F98 cells assessed as cell viability at 0.36 uM incubated for 24 hrs by MTT assay relative to control; format: functional; conditions: read-out: Activity; method in brief: as §1
[7] = Cytotoxicity against mouse N13 cells assessed as cell viability at 0.28 uM incubated for 24 hrs by MTT assay relative to control; format: functional; conditions: read-out: Activity; method in brief: as §1
[8] = system: F98; test: Cytotoxicity against rat F98 cells assessed as cell viability at 0.28 uM incubated for 24 hrs by MTT assay relative to control; format: functional; conditions: read-out: Activity; method in brief: as §1
[9] = Cytotoxicity against mouse N13 cells assessed as cell viability at 0.5 uM incubated for 24 hrs by MTT assay relative to control; format: functional; conditions: read-out: Activity; method in brief: as §1
[10] = system: F98; test: Cytotoxicity against rat F98 cells assessed as cell viability at 0.5 uM incubated for 24 hrs by MTT assay relative to control; format: functional; conditions: read-out: Activity; method in brief: as §1
[11] = Cytotoxicity against mouse N13 cells assessed as cell viability at 0.4 uM incubated for 24 hrs by MTT assay relative to control; format: functional; conditions: read-out: Activity; method in brief: as §1
[12] = system: F98; test: Cytotoxicity against rat F98 cells assessed as cell viability at 0.4 uM incubated for 24 hrs by MTT assay relative to control; format: functional; conditions: read-out: Activity; method in brief: as §1
[13] = system: F98; test: Cytotoxicity in rat F98 cells co-cultured with CM-Dil-labeled mouse N13 cells assessed as decrease in number of rat F98 cells measured after 24 hrs by bright-field microscopy; format: functional, cell-based; conditions: dose <= 100.0 µg/ml
Method in brief: (§2)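 Co-culture. N13 cells pre-labelled with the red membrane dye CM-DiI, then seeded together with F98 cells. Cells exposed to 0, 10 or 100 µg/mL for 24 h. Brightfield and fluorescence images taken on a high-content imager. Cell types separated by automatic segmentation on morphology (N13 rounded, F98 elongated) plus label. Cell counts and percentages of each type reported.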

[14] = system: N13; test: Cytotoxicity in CM-Dil-labeled mouse N13 cells co-cultured with rat F98 cells assessed as increase in number of mouse N13 cells upto 100 ug/ml measured after 24 hrs by bright-field microscopy; format: functional, cell-based; conditions: dose <= 100.0 µg/ml; method in brief: as §2
[15] = system: N13; test: Induction of apoptosis in mouse N13 cells assessed as accumulation at sub G0/G1 phase at 100 ug/ml incubated for 24 hrs by flow cytometry; format: functional, cell-based; conditions: dose 100.0 µg/ml
Method in brief: (§3)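 N13 or F98 cells exposed to 100 µg/mL for 24 h, untreated cells as controls. DNA content measured by flow cytometry. The fraction in the sub-G0/1 region taken as apoptotic cells.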

[16] = system: F98; test: Induction of apoptosis in rat F98 cells assessed as accumulation at sub G0/G1 phase at 100 ug/ml incubated for 24 hrs by flow cytometry relative to control; format: functional; conditions: dose 100 µg/ml; method in brief: as §3
[17] = Toxicity in rat assessed as brain injury administered locally in caudate nucleus of brain measured after 30 days by MRI analysis; format: tissue-based; conditions: in vivo, other, 720 h, route it, time 30 day
Method in brief: (§4)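 Non-tumor-bearing rats given a local injection into the caudate nucleus; PBS injected at the same site as control. Brain injury checked by in vivo MRI up to 30 days. Animals watched for external signs of pain or suffering. Survival monitored for 30 days.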

[18] = Toxicity in rat assessed as signs of pain administered locally in caudate nucleus of brain measured after 30 days; format: tissue-based; conditions: in vivo, other, 720 h, route it, time 30 day; method in brief: as §4
[19] = Toxicity in rat assessed as signs of suffering administered locally in caudate nucleus of brain measured after 30 days; format: tissue-based; conditions: in vivo, other, 720 h, route it, time 30 day; method in brief: as §4
[20] = Toxicity in rat assessed as survival rate administered locally in caudate nucleus of brain measured after 30 days relative to control; format: tissue-based; conditions: in vivo, route it, time 30 day
Method in brief: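 Non-tumor-bearing rats received compound by local injection into the caudate nucleus, with PBS injected into the same region as control. Brains were imaged by in vivo MRI (9.4 T) before and 30 days after injection. Animals were watched for signs of pain, and survival over 30 days was plotted as Kaplan-Meier.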

[21] = system: F98; test: Antitumor activity against rat F98 cells xenografted in Fisher rat assessed as necrotic/apoptotic tumor cells at 5 mg/kg, IT measured after 2 days by MRI analysis; format: functional, organism-based; conditions: time 2.0 day
[22] = system: F98; test: Antitumor activity against rat F98 cells xenografted in Fisher rat assessed as average tumor volume at 5 mg/kg, IT measured after 2 days by MRI analysis (reference value: 845 mm^3); format: functional; conditions: time 2 day
[23] = Toxicity in Fisher rat xenografted with rat F98 cells assessed as animal survival at 5 mg/kg, IT measured for 5 days; format: organism-based; conditions: in vivo, other, 120 h, time 5 day
Method in brief: (§5)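 F98 glioma cells implanted in rats per an earlier protocol. Tumor volume followed by T₂-weighted MRI (9.4 T, turbo-RARE, TE 33 ms, TR 2500 ms) on days 3, 5, 8, 10, 12 and 15. On day 10 (mean tumor about 325 mm³), compound in PBS was given intratumorally at 5 mg/kg; PBS alone was the control. Survival was plotted as Kaplan-Meier.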

[24] = system: F98; test: Antitumor activity against rat F98 cells xenografted in Fisher rat assessed as average tumor volume at 5 mg/kg, IT measured after 5 days by MRI analysis; format: functional; conditions: time 5 day
[25] = Toxicity in Fisher rat xenografted with rat F98 cells assessed as animal survival at 5 mg/kg, IT measured for 16 days; format: organism-based; conditions: in vivo, other, 384 h, time 16 day; method in brief: as §5
[26] = Cytotoxicity against mouse N13 cells assessed as cell viability at 0.34 uM incubated for 24 hrs by MTT assay relative to control; format: functional; conditions: read-out: Activity; method in brief: as §1
[27] = system: F98; test: Cytotoxicity against rat F98 cells assessed as cell viability at 0.34 uM incubated for 24 hrs by MTT assay relative to control; format: functional; conditions: read-out: Activity; method in brief: as §1

## CCOC(=O)C[C@H](N)c1cc(Br)ccc1O
[1]
  viability at 0.31 µM: 40%
[2]
  IC50: 500 µM
[3]
  viability at 0.31 µM: 60%
[4]
  IC50: 210 µM

## CCOC(=O)C[C@H](N)c1ccc(OC)cc1O
[5]
  viability at 0.36 µM: 55%
[2]
  IC50: 340 µM
[6]
  viability at 0.36 µM: 45%
[4]
  IC50: 470 µM

## CCOC(=O)C[C@H](N)c1cc(Br)cc(OC)c1O
[7]
  viability at 0.28 µM: 60%
[2]
  IC50: 220 µM
[8]
  viability at 0.28 µM: 60%
[4]
  IC50: 170 µM

## N[C@H]1CC(=O)Oc2ccccc21
[9]
  viability at 0.5 µM: 15%
[2]
  IC50: 1570 µM
[10]
  viability at 0.5 µM: 55%
[4]
  IC50: 480 µM

## CCOC(=O)C[C@H](N)c1ccccc1O.Cl
[11]
  viability at 0.4 µM: 0%
[12]
  viability at 0.4 µM: 60%
[4]
  IC50: 140 µM
[13]
  Activity: Dose-Dependent Effect
[14]
  Activity: Active
[15]
  Activity: inactive
[16]
  Activity: 42%
[17]
  Activity: Non-Toxic
[18]
  Activity: Non-Toxic
[19]
  Activity: Non-Toxic
[20]
  survival at 720 h: 100%
[21]
  Activity: Active
[22]
  Activity: 370 mm3
[23]
  Activity: Non-Toxic
[24]
  Activity: 815 mm3
[25]
  Activity: Non-Toxic

## CCOC(=O)C[C@@H](N)c1ccccc1O
[11]
  viability at 0.4 µM: 40%
[2]
  IC50: 450 µM
[12]
  viability at 0.4 µM: 35%
[4]
  IC50: 780 µM

## CCOC(=O)C[C@H](N)c1cc([N+](=O)[O-])ccc1O
[26]
  viability at 0.34 µM: 30%
[2]
  IC50: 660 µM
[27]
  viability at 0.34 µM: 20%
[4]
  IC50: 1140 µM

## CCOC(=O)C[C@H](N)c1cc(OC)ccc1O
[5]
  viability at 0.36 µM: 70%
[2]
  IC50: 40 µM
[6]
  viability at 0.36 µM: 5%
